Experimental findings from ChEMBL document CHEMBL1144020, “Development of prodrug 4-chloro-3-(5-methyl-3-{[4-(2-pyrrolidin-1-ylethoxy)phenyl]amino}-1,2,4-benzotriazin-7-yl)phenyl benzoate (TG100801): a topically administered therapeutic candidate in clinical trials for the treatment of age-related macular degeneration” (J Med Chem, 2008) are described below.

In data set [1] the target is Vascular endothelial growth factor receptor 2 (Homo sapiens, UniProt P35968). As to the kind of experiment: Inhibition of VEGFR2.
Chain of Vascular endothelial growth factor receptor 2 (P35968 whole entry): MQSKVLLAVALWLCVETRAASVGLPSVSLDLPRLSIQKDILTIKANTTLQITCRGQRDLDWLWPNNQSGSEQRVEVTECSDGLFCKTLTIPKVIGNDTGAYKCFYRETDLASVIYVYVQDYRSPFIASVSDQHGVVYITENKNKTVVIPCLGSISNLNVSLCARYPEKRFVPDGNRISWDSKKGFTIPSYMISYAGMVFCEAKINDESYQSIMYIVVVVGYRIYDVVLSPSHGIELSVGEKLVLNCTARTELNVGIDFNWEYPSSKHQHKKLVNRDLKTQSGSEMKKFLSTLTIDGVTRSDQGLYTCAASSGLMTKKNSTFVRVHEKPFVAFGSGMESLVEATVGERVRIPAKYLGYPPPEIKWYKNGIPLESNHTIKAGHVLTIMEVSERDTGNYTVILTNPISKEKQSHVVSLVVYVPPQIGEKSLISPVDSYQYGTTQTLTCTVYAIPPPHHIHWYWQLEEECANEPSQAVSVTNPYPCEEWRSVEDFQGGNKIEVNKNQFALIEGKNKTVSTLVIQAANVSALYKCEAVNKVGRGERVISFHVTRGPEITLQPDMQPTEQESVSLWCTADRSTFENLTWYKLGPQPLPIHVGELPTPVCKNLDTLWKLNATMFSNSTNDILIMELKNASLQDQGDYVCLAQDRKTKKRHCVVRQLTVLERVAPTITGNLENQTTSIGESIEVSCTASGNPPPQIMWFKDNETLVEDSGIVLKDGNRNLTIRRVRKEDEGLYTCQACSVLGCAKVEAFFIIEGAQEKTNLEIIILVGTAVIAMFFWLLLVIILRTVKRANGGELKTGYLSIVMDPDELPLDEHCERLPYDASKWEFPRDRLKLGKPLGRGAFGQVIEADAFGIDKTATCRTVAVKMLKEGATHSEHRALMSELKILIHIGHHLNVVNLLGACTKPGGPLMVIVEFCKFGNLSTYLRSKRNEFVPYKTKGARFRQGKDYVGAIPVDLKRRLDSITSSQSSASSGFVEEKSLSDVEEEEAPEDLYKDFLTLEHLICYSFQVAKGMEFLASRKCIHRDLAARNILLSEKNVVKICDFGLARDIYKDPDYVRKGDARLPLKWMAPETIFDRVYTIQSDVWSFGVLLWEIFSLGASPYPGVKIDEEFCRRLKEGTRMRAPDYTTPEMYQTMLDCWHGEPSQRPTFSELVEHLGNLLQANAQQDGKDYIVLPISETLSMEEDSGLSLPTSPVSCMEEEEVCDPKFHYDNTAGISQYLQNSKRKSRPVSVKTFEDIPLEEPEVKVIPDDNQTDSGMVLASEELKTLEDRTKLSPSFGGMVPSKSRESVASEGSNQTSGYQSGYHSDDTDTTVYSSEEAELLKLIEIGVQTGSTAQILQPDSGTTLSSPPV
In data set [2] the target is Proto-oncogene tyrosine-protein kinase Src (Homo sapiens, UniProt P12931). The experiment in a line: Inhibition of Src.
Chain of Proto-oncogene tyrosine-protein kinase Src (P12931 2-536 limits assumed): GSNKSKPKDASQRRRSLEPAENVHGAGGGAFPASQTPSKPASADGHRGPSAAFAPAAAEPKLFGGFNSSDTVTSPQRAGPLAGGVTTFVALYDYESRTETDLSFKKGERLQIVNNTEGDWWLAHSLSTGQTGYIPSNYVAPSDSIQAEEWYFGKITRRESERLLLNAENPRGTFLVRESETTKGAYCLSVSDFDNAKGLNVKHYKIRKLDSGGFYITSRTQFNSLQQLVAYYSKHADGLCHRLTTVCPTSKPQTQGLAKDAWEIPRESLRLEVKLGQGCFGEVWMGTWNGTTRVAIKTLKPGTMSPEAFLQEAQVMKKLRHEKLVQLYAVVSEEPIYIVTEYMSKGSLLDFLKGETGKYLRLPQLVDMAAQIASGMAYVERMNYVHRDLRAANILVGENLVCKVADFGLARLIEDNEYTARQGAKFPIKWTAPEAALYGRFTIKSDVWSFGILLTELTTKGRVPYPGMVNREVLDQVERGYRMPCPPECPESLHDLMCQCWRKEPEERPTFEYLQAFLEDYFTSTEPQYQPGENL
The nature of data set [3]: AUC (0 to 24 hrs) in C57BL/6 mouse choroid/sclera at 137 nM instilled per eye. The data set is classed as ADME, organism-based. Set-up: time < 24 hr, dose 137 nM, route ophthalmic. The following applies: topical or ocular, 137 nM per eye. An outline of the steps: (§1)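 One 10 µL topical drop per eye (70 µg, 137 nmol; 0.7% w/v in 27% w/v PL90G aqueous formulation) to 20 male C57BL/6 mice. Composite sampling, N = 4 per time point at 0.5, 1, 3, 7 and 24 h. Cornea, retina and choroid/sclera eye cup were dissected and plasma taken at euthanasia. LC/MS/MS quantitation; Tmax and Cmax from measured levels; AUC by linear trapezoidal rule on mean data.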

A short description of data set [4]: Antiproliferative activity against VEGF-stimulated human RMVEC cells after 48 hrs. The data set is classed as functional, cell-based. An outline of the steps: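 Human retinal microvascular endothelial cells (~1.5 × 10³/well) were made quiescent for ~48 h in growth-factor-free medium with 10% FBS. Cells were pretreated ~60 min with compound (5–0.00229 or 2–0.00195 µM) in medium with 10% FBS and 50 µg/mL heparin. VEGF 50 ng/mL was added for 48 h at 37 °C/5% CO₂. XTT read at 492/690 nm; IC50 by nonlinear regression.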

The subject of data set [5] is Mus musculus. As to the kind of experiment: Reduction of VEGF-induced retinal leak in BALB/c mouse administered topically at 137 nM q.d. In kind it is functional. Set-up: scale not given: the % may be the effect or the level left.
A short description of data set [6]: Cmax in C57BL/6 mouse plasma at 137 nM instilled per eye. The data set is classed as ADME, organism-based. On the set-up: dose 137 nM, route ophthalmic. The conditions noted are these: topical or ocular, 137 nM per eye. In a few lines: as §1
Data set [7] in a line: Cmax in C57BL/6 mouse cornea at 137 nM instilled per eye. The data set is classed as ADME, organism-based. On the set-up: dose 137 nM, route ophthalmic. The conditions noted are these: topical or ocular, 137 nM per eye. In a few lines: as §1
Data set [8] deals with Tyrosine-protein kinase Yes (Homo sapiens, UniProt P07947). The experiment in a line: Inhibition of YES.
Chain of Tyrosine-protein kinase Yes (P07947 whole entry): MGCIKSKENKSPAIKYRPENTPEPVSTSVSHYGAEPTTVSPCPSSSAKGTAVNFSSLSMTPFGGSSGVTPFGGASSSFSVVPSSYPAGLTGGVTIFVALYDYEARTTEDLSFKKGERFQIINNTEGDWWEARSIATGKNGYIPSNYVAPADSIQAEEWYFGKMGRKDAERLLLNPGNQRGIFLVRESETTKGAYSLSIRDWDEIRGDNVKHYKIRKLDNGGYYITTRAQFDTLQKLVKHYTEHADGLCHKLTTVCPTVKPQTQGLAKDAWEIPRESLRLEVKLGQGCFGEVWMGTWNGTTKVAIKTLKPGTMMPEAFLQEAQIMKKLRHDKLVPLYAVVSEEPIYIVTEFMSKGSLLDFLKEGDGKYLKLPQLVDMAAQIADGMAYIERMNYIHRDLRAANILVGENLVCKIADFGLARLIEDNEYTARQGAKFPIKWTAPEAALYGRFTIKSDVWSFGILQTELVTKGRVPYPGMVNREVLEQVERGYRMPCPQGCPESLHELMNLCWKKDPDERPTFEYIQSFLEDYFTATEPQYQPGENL
Data set [9] is described as follows: Tmax in C57BL/6 mouse choroid/sclera at 137 nM instilled per eye. The conditions noted are these: topical or ocular, 137 nM per eye. In kind it is ADME, organism-based. In a few lines:
as §1

The nature of data set [10]: AUC (0 to 24 hrs) in C57BL/6 mouse cornea at 137 nM instilled per eye. The data set is classed as ADME, organism-based. The conditions noted are these: topical or ocular, 137 nM per eye. Set-up: dose 137 nM, time < 24 hr, route ophthalmic. In a few lines: as §1
Data set [11] in a line: AUC (0 to 24 hrs) in C57BL/6 mouse retina at 137 nM instilled per eye. The following applies: topical or ocular, 137 nM per eye. Set-up: time < 24 hr, dose 137 nM, route ophthalmic. In kind it is ADME, organism-based. An outline of the steps:
as §1

A short description of data set [12]: Cmax in C57BL/6 mouse choroid/sclera at 137 nM instilled per eye. The data set is classed as ADME, organism-based. On the set-up: dose 137 nM, route ophthalmic. The conditions noted are these: topical or ocular, 137 nM per eye. In a few lines:
as §1

Data set [13] in a line: Half life in C57BL/6 mouse administered topically at 0.7% w/v thrice a day. In kind it is ADME, organism-based. The conditions noted are these: in vivo, topical or ocular.
Data set [14] is described as follows: Cmax in C57BL/6 mouse retina at 137 nM instilled per eye. In kind it is ADME, organism-based. On the set-up: dose 137 nM, route ophthalmic. The conditions noted are these: topical or ocular, 137 nM per eye. An outline of the steps: as §1
A short description of data set [15]: Stability at 120 degC after 1 hr. In kind it is physicochemical. The conditions noted are these: for remaining at 1 h: read-out: Stability. In a few lines:
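Prodrugs at 0.5% in 0.5% HPMC/5% dextrose, pH 6.7, in closed vials, autoclaved at 120 °C for 1 h. After cooling, percent remaining was assessed by reverse-phase HPLC with diode-array and ELSD detection.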

For data set [16], the system named is Mus musculus. As to the kind of experiment: Inhibition of FAK-Y861 phosphorylation in mouse at 5 mg/kg.
The subject of data set [17] is Mus musculus. As to the kind of experiment: Reduction of VEGF-induced retinal leak in BALB/c mouse administered topically at 137 nM thrice a day. On the set-up: scale not given: the % may be the effect or the level left. In kind it is functional.
Data set [18] can be described thus: Tmax in C57BL/6 mouse plasma at 137 nM instilled per eye. The data set is classed as ADME, organism-based. The conditions noted are these: topical or ocular, 137 nM per eye. In a few lines: as §1
Data set [19] is described as follows: Tmax in C57BL/6 mouse retina at 137 nM instilled per eye. The data set is classed as ADME, organism-based. The following applies: topical or ocular, 137 nM per eye. An outline of the steps:
as §1

A short description of data set [20]: Tmax in C57BL/6 mouse cornea at 137 nM instilled per eye. The data set is classed as ADME, organism-based. The conditions noted are these: topical or ocular, 137 nM per eye. An outline of the steps: as §1
Data set [21] in a line: Stability in Dutch-belted rabbit eye assessed as hydrolysis rate. The data set is classed as ADME, tissue-based, Oryctolagus cuniculus. In a few lines:
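Two Dutch-Belted rabbit eyeballs were homogenized in 1× RIPA buffer. Prodrug (from 1 mg/mL DMSO stock) was added to a final 5 µg/mL and kept at 37 °C, sampled at 0, 0.25, 1, 2 and 6 h. Controls were prodrug in RIPA buffer for 120 min at 37 °C. Supernatants were analyzed by LC/MS/MS for prodrug and released parent phenol.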

One may read the IC50 as the concentration that inhibits the measured activity by half. For `Cc1cc(-c2cc(O)ccc2Cl)cc2nnc(Nc3ccc(S(=O)(=O)C4CCNCC4)cc3)nc12`, the IC50 in data set [1] came out at 1.7 nM.

In the case of `Cc1cc(-c2ccccc2Cl)cc2nnc(Nc3ccc(OCCN4CCCC4)cc3)nc12`, the midpoint of inhibition in data set [1], the IC50, lay at 1900 nM.

Consider `Cc1cc(-c2cc(O)ccc2Cl)cc2nnc(Nc3ccc(CCCN4CCCC4)cc3)nc12`, for which the results for the IC50 in data set [2] and in [1] were 1.5 nM and 2.7 nM, respectively.

For orientation: AUC(0-t) means the area under the concentration-time curve up to a stated or last time point. As a reminder, the Cmax is the highest concentration seen after dosing. One may read the Tmax as the time from dosing to the highest level. The term half-life denotes the time in which the quantity being followed falls by half. The inhibition in vivo is the percentage by which the read-out fell short of the control. For `Cc1cc(-c2cc(O)ccc2Cl)cc2nnc(Nc3ccc(OCCN4CCCC4)cc3)nc12`, the exposure AUC(0-t) at 24 h, 0.137 µM in data set [3] amounted to 240 µg·h/mL; in data set [10], 560 µg·h/mL; in data set [11], 3.2 µg·h/mL. Besides, the half-inhibitory concentration (IC50) was determined as 610 nM in data set [4], 0.3 nM in data set [8], 1.8 nM in data set [2] and 2.2 nM in data set [1]. In addition, the Activity is 60% in [5] and 85% in data set [17]. Besides, the Cmax at 0.137 µM came to 0.002 µM in data set [6], 64 µM in data set [7], 23.4 µM in data set [12] and 3.6 µM in data set [14]. Moreover, the Tmax at 0.137 µM in data set [9] is 30 min; in data set [18] it was 360 min; in data set [19], 30 min; in [20], 30 min. The same compound gave a half-life in data set [13] of 30 min. In addition, the Stability result in [15] (1 h) is listed as “Stable”. The same compound came in with an inhibition in vivo at 5 mg/kg in [16] greater than 90%.

Take `Cc1cc(-c2cc(OC(=O)c3cccnc3)ccc2Cl)cc2nnc(Nc3ccc(OCCN4CCCC4)cc3)nc12`: the remaining at 1 h in data set [15] was determined as 50%.

For the compound `Cc1ccc(C(=O)Oc2ccc(Cl)c(-c3cc(C)c4nc(Nc5ccc(OCCN6CCCC6)cc5)nnc4c3)c2)cc1`, the remaining at 1 h in [15] is greater than 90%.

Turning to `Cc1cc(-c2cc(OC(=O)C(C)(C)C)ccc2Cl)cc2nnc(Nc3ccc(OCCN4CCCC4)cc3)nc12`, the remaining at 1 h in [15] is greater than 90%. Also, the Stability in [21] was 172 ng/mL/h.

`Cc1cc(-c2cc(OP(=O)(O)O)ccc2Cl)cc2nnc(Nc3ccc(OCCN4CCCC4)cc3)nc12`: the remaining at 1 h in data set [15] was less than 20%.

The compound `Cc1cc(-c2ccccc2)cc2nnc(Nc3ccc(OCCN4CCCC4)cc3)nc12` registered a half-inhibitory concentration (IC50) in data set [1] of 530 nM.
